# Assay outcomes deposited in PubChem BioAssay by several laboratories.
# LANA-H2B inh: blocks KSHV LANA binding to histone H2A/H2B; Q9QR71; cell-free LANA-H2A/H2B peptide, fluorescence polarization; inhibition, % (concentration not given with the values); 0.6% of 320,000 active; in the data active means inhibition mostly above about 10%, no sharp cut-off; inactive means mostly below about 6.7%
# procasp7 counter: counter-screen for procaspase-3 activators: activators of human procaspase-7 | recombinant procaspase-7, Ac-DEVD-pNA absorbance 405 nm; D23A/D198A/D206A triple mutant, cannot self-cleave; scale: DMSO 0, 5 µM enzyme 100 | activation, % at 8.5 µM | 0.093% of 330,000 active | AID 463210;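 active means percent activation above the screen-wide mean plus 3 SD, cut at about 25% in these data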
# Target sequence (P55210 whole entry D23A/D198A/D206A): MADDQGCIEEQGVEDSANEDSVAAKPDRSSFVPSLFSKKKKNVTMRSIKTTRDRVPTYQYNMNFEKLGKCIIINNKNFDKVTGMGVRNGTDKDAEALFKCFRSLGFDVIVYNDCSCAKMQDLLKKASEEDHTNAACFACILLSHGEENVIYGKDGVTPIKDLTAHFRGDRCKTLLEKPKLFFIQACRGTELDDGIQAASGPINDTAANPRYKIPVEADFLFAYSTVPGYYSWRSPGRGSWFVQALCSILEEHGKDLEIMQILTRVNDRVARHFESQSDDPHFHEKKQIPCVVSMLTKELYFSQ
#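 Replicates: singlicate. Assay system: Procaspase-7 triple mutant (PC-7 D3A). Signal: 405 nm absorbance of p-nitroaniline. Times: 1 h preincubation, 2 h reaction. Buffer or medium: Zinc-free HEPES pH 7.4 with 300 mM NaCl, 0.01% Triton X-100. Also added: DEVD-pNA substrate. Benchmarks: DMSO wells as 0%, DMSO with 5 µM added PC-7 as 100%.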
# ARFGAP1 inhibitor: inhibitors of rat ARFGAP1. Q62848. Arfgap1-stimulated ARF1 GTP hydrolysis, GDP FP detection. inhibition, % at 16.5 µM. 0.26% of 360,000 active. AID 651572;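 active means inhibition above a per-plate limit, mean inhibition of low control wells plus 3 SD, cut at about 25% in these data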;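 further: 0% = DMSO wells with enzyme and 100% = wells lacking Arfgap1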
# Target sequence (Q62848 1-136 limits assumed): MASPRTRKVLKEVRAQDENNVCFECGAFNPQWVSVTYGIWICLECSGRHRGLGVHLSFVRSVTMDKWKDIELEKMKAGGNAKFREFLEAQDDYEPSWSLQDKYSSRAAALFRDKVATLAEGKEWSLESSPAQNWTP
#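 system = rat Arfgap1 catalytic domain, aa 1-136 | technique = FP, GDP Alexa 633 tracer displaced from anti-GDP antibody, 620/688 nm | compound = one concentration, 16.5 µM, DMSO 1.26% | medium = HEPES-based buffer, pH 7.5 | timing = compound-enzyme preincubation 20 min, reaction 120 min, detection 60 min, 25 °C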
# procasp3 activ: procaspase-3 (human) activation. P42574. recombinant procaspase-3 D3A, Ac-DEVD-pNA absorbance 405 nm. activation, % at 8.5 µM. 0.11% of 330,000 active. AID 463141;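 active means activation above the mean of all tested compounds plus 3 SD, cut at about 21% in these data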;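 further: 0% = DMSO alone and 100% = DMSO wells spiked with extra 5 µM PC-3 D3A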
# Target sequence (P42574 whole entry D9A/D28A/D175A): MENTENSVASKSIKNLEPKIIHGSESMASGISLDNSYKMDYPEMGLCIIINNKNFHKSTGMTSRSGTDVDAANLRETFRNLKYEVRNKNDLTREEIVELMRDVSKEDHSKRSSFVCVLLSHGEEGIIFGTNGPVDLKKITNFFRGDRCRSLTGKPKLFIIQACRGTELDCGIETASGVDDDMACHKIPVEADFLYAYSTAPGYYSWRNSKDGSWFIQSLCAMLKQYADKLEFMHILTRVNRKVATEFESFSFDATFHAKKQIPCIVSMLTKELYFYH
#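 Assay system: Autoprocessing-dead procaspase-3 D3A mutant enzyme; also added: Ac-DEVD-pNA; doses: one concentration, 8.5 µM nominal, 0.8% DMSO; times: 1 h compound preincubation, 2 h substrate hydrolysis at 25 °C; technique: 405 nm absorbance of p-nitroaniline, reads at 0 and 120 min; measure: % activation between DMSO and enzyme-spiked controls; repeats: single replicate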
# ASAP1 inh: inhibitors of human ASAP1 ArfGAP activity; Q9ULH1; ASAP1-stimulated ARF1 GTP hydrolysis, GDP FP detection; inhibition, % at 16.5 µM; 0.19% of 360,000 active; in the data active means inhibition above about 25%;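 further: 0% = vehicle with enzyme and substrate and 100% = no enzyme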
# CR mimetic SO: lowers age-related superoxide in aged yeast cells | AID 2690 | 0.18% of 330,000 active | superoxide response (% of plate mean), % at 10 µM | S. cerevisiae aged cells, superoxide DHE fluorescence; active compounds read low;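 active means superoxide response under a set limit, about three screen SD below normal, cut at about 65% in these data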;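 further: yeast aged for seven days with compound at 30 °C before DHE staining; 100% = average MFI of all compound-treated wells on the plate with controls excluded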
# ARFGAP1 confirm: rat ARFGAP1 inhibition, confirmed; shares compounds with ARFGAP1 inhibitor; ARFGAP1-stimulated ARF1 GTP hydrolysis, GDP tracer FP; inhibition, % at 16.5 µM; AID 651608; 30% of 890 active;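 active means average inhibition over triplicates above the hit cutoff set in the earlier primary screen, cut at about 25% in these data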;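 further: 0% = Arfgap1 plus ARF1-GTP with DMSO and 100% = wells lacking Arfgap1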
# The depositor's hits bear a star; / = no result shown; + = active, no number. The list is not random: actives were taken first. Their share in the collection is about 1.2%.
SMILES,LANA-H2B inh,procasp7 counter,ARFGAP1 inhibitor,procasp3 activ,ASAP1 inh,CR mimetic SO,ARFGAP1 confirm
CCOC(=O)C1CCCN(CCC(=O)Nc2ccccc2C)C1 (stereo not drawn),-2.0,-1.6,25.8*,9.3,6.8,101.3,-5.8
COc1ccc(C(=O)Nc2ccc(N3CCCC3)cc2)cc1,-3.4,-5.2,24.8*,-4.3,9.6,81.6,87.0*
O=C(CCn1c(=S)oc2ccccc21)Nc1cccc(O)c1,2.0,9.0,-10.5,-2.9,14.9,93.4,/
CCC(=O)Nc1ccc(NC(=O)CSc2nnnn2-c2ccc3c(c2)OCCO3)cc1,-5.4,3.8,33.1*,11.4,8.4,105.1,41.6*
COc1cc([N+](=O)[O-])ccc1NC(=O)COC(=O)c1ccc(NC(N)=O)cc1,-1.4,-4.3,29.1*,4.5,14.4,107.0,19.7
COc1[nH]c2ccc(F)cc2c1C(=O)OCC1CCN(CCNS(C)(=O)=O)CC1,1.6,9.4,27.5*,0.8,-12.3,98.5,2.4
O=C(Nc1ccc(CN2CCOCC2)cc1)c1ccc(-c2cc(Cl)ccc2Cl)o1,-1.3,15.6,36.8*,0.0,12.9,107.3,25.3*
Fc1ccc(-c2nnc(Cc3ccc(Cl)cc3)o2)cc1,0.7,5.1,39.9*,6.0,0.6,107.8,-1.6
COC(=O)C1=C(C)OC(N)=C(C#N)C1C1CCCCC1 (stereo not drawn),-4.3,-2.1,26.3*,9.2,2.9,87.2,0.1
CC1=NN(c2ccc(Cl)cc2)C(=O)C1,-3.3,-3.6,22.3,12.1,-5.3,95.6,/
O=C(NCc1ccccc1)c1cccc(NC(=O)C2CCCC2)c1,/,/,3.1,/,0.4,/,/
CCc1nc2ccc(C(=O)Nc3cccc(OCC(=O)N(C)C)c3)cn2c1N(CCC(C)C)CCN(C)C,/,/,-5.6,/,-6.3,/,/
O=C(NCc1ccncc1)Nc1ccc(Cc2ccc(NC(=O)NCc3ccncc3)cc2)cc1,/,/,27.1*,/,-1.8,/,56.5*
CO[C@H]1/C=C/O[C@@]2(C)Oc3c(C)c(O)c4c(O)c(c(C=NN5CCN(C)CC5)c(O)c4c3C2=O)NC(=O)/C(C)=C\C=C\[C@H](C)[C@H](O)[C@@H](C)[C@@H](O)[C@@H](C)[C@H](OC(C)=O)[C@@H]1C,1.4,-7.1,0.3,1.6,11.8,106.3,/
COC(=O)c1ccc2nc(-c3ccc(C)cc3)c(Cc3ccccc3)n2c1,/,/,5.8,/,-0.1,/,/
COC(=O)[C@]1(C)N[C@H](CN(C)C(=O)Nc2ccc(C)cc2)[C@@H]2C(=O)N(Cc3ccccc3)C(=O)[C@@H]21,-1.4,4.8,5.1,1.2,3.1,71.4,/
c1ccc2c(c1)COc1c3ncccc3nn1-2,/,/,+,/,1.9,/,-1.5
CC(C)(C)NC(=O)CN1CCN(C(=O)CCl)CC1,-0.9,10.8,24.8*,-1.4,-1.3,105.5,-1.1
CCOC(=O)Cc1cc(=O)c2cc(C)ccc2[nH]1,-10.9,3.4,39.0*,2.6,1.4,97.3,-2.8
CC12CCC(=O)N1C(C(=O)NCCN1C(=O)S/C(=C\c3ccc(OC(F)F)cc3)C1=O)CS2 (stereo not drawn),-3.1,-15.2,24.6*,-12.7,-1.5,102.2,4.6
O=C(CSc1ccc(Cl)cc1)Nc1ccc(-c2nc3ccccc3[nH]2)cc1,-3.7,-11.0,25.4*,-0.2,3.2,92.5,23.5
O=C1c2ccccc2C(=O)N1CCCc1c[nH]c2ccc(Cl)cc12,-3.1,6.5,32.9*,-0.8,1.9,90.7,15.2
COc1cc(/C=N/Nc2nc3ccccc3s2)ccc1OC(=O)c1ccccc1F,5.8,5.7,25.4*,-5.0,-1.3,93.1,17.9
CC(C)NC(=O)Cn1c(SCC(=O)N2c3ccccc3CC2C)nc2ccccc21 (stereo not drawn),1.0,11.6,30.7*,6.8,1.0,102.4,1.2
CCCN1C(=O)c2n[nH]c(C)c2C1c1ccc(Br)cc1 (stereo not drawn),/,/,-12.1,/,-8.6,/,/
SMILES,LANA-H2B inh,procasp7 counter,ARFGAP1 inhibitor,procasp3 activ,ASAP1 inh,CR mimetic SO,ARFGAP1 confirm
CC(C)C[C@H](NC(=O)c1cccs1)C(=O)N1CCC[C@H]1C(=O)NCc1ccccc1,/,/,13.0,/,-1.1,/,/
COc1cc(NC(=O)c2cc3ccccc3o2)ccc1NC(=O)c1ccco1,-1.5,-34.2,26.9*,4.8,-0.7,98.8,11.3
Cc1c(NC(=O)COc2cccc(Cl)c2Cl)c(=O)n(-c2ccccc2)n1C,-0.4,8.1,-6.6,-2.2,5.9,91.9,/
COc1ccc(N(C(=O)c2snc(C(N)=O)c2N)C(C(=O)NC2CCCC2)c2cc(OC)ccc2OC)c(OC)c1 (stereo not drawn),6.6,7.2,-7.1,-2.2,-12.1,107.2,/
COc1cccc(CNC(=O)[C@H]2CCCN2C(=O)[C@H]2CCCN2C(=O)c2ccccc2C(F)(F)F)c1,/,/,-2.4,/,17.8,/,/
CCOC(=O)Cc1nnc(NC(=O)CSc2nnc3c4ccccc4n(C(C)C)c3n2)s1,0.4,-3.1,7.2,-5.5,10.3,91.0,/
C[C@@H](CSc1ccccc1)CN1CC[C@H](O)CCC1=O,0.1,-1.9,1.9,-6.9,-8.8,103.9,/
CCN(CC(=O)Nc1ccc(NC(C)=O)cc1)C(=O)c1cc(-c2ccccc2)nn1-c1ccccc1,-1.9,-5.6,3.6,11.7,-5.8,97.5,/
COc1ccccc1C(=O)N/C(=C\c1cn(S(=O)(=O)N(C)C)c2ccccc12)C(=O)N1CCCCC1,0.7,0.8,-4.4,6.9,-1.8,106.8,/
Cc1c(NC(=O)CN2C(=O)C(=O)c3ccccc32)c(=O)n(-c2ccccc2)n1C,-1.1,2.3,-10.4,-3.5,-2.4,110.7,/
O=C(CC1CCCC1)N[C@H](C(=O)N1CCC[C@H]1C(=O)NC1CCCC1)c1ccccc1,/,/,3.0,/,9.6,/,/
Cn1c(=O)cc(SCC(=O)NCc2ccc(F)cc2)c2ccccc21,-1.8,8.4,4.6,4.5,-3.9,95.6,/
CC[C@H](CO)Oc1cc(NCc2cccc(N)c2)c2ncn(C(C)C)c2c1,/,/,27.4*,/,3.2,/,2.7
Cc1nc(C(F)(F)F)c(C(=O)N/N=C(\N)c2ccccn2)s1,-0.2,9.9,17.9,0.5,-5.7,99.4,/
CCCN1CCCCC(NC(=O)c2ccc(-c3ccccc3)cc2)C1=O (stereo not drawn),/,/,1.3,/,1.2,/,/
CCOc1ccc(CNC(=O)Cn2nc(C)c3c(C)n(-c4ccc(C)cc4)nc3c2=O)cc1,2.5,-0.4,33.6*,2.5,6.5,101.1,2.4
O=C(c1ccc2nccnc2c1)N1CCN(c2cccc(C(F)(F)F)c2)CC1,/,-5.8,3.0,4.2,3.8,77.2,/
